B1: FLT3-L: FLT3 ligand from PeproTech (protein, UniProt P49771 27-235, looked up)
Fms-related tyrosine kinase 3 …: TQDCSFQHSPISSDFAVKIRELSDYLLQDYPVTVASNLQDEELCGGLWRLVLAQRWMERLKTVAGSKMQGLLERVNTEIHFVTKCAFQPPPSCLRFVQTNISRLLQETSEQLVALKPWITRQNFSRCLELQCQPDSSTLPPPWSPRPLEATAPTAPQPPLLLLLLLPVGLLLLAAAWCLHWQRTRRRTPRPGEQVPPVPSPQDLLLVEH

Assays:
SKM1 cells [1] = assay: Cytotoxicity; format: cell-based, human
[2] = system: SKM1, K562, KG1a, THP-1, and HL60 cell lines; assay: Cytotoxicity; format: cell-based, human; conditions: all of the cell lines tested (SKM1, K562, KG1a, THP-1, HL60)
[3] = system: SKM1, K562, KG1a, THP-1, and HL60 cell lines; assay: Apoptosis, Annexin V-positive cells at day 3, five cell lines; format: cell-based, human; conditions: IC10 APR alone, day 3, cell lines tested
How it was run: (§1)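 Human myeloid lines in RPMI 1640 with 10% FBS, 1% penicillin/streptomycin and 1% GlutaMAX. Log-phase cells seeded at 2x10^5/mL. Drugs added once at day 0: IC10 APR, IC50 AZA, or both at these concentrations. Annexin V-positive cells scored at day 3. Results given as means ± SD; Mann-Whitney test, two-sided.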

SKM1 cells [4] = assay: Cell cycle distribution 24 hours after treatment; format: cell-based, human; conditions: SKM1, 24 hours after exposure, IC10 APR with or without IC50 AZA
[5] = system: SKM1, K562, KG1a, THP-1, and HL60 cell lines; assay: Cell cycle distribution 24 hours after treatment, five cell lines; format: cell-based, human; conditions: IC10 APR alone, various cell lines tested
[6] = system: primary cells from MDS/AML patients; assay: Clonogenic assay in semi-solid medium; format: cell-based, human; conditions: 14 days, 34 MDS/AML patient samples
SKM1 cell line = assay: Transcriptomic analysis; format: cell-based, human; conditions: IC10 APR vs untreated SKM1 cells, GSEA
HL60 cells = assay: Cytotoxicity; format: cell-based; conditions: Homo sapiens, HL-60, 72 h, read-out: IC50 (proliferation)
SKM1 cells [7] = assay: Apoptosis, Annexin V-positive cells at day 3; format: cell-based, human; conditions: SKM1, day 3, IC10 APR and/or IC50 AZA
How it was run: as §1

| Molecule | IC50 fold lower for the SKM1 cell line compared to the other AML lines (SKM1 cells [1]; SKM1 vs K562, KG1a, THP-1, HL60) | 50% inhibitory concentrations (IC50), cell proliferation [2] | induction of apoptosis [3] | cells in G0/G1 phase (SKM1 cells [4]) [%] | effect on cell cycle distribution [5] | reduction of myeloid and erythroid colony growth [6] | ROS-induced genes NES (SKM1 cell line; 18 hours) | early apoptotic program NES (SKM1 cell line) | p53 pathway Normalized Enrichment Score (NES) (SKM1 cell line) | IC50 (SKM1 cells [1]; Homo sapiens, SKM-1, 72 h, read-out: IC50 (proliferation)) [nM] | IC50 (HL60 cells) [nM] | apoptotic cells (Annexin V-positive) (SKM1 cells [7]) [%] | effect on SKM1 cell proliferation (SKM1 cells [1]; FLT3-L on its own, 0.1 to 100 ng/mL) |
| --- | --- | --- | --- | --- | --- | --- | --- | --- | --- | --- | --- | --- | --- |
| COCC1(CO)C(=O)C2CCN1CC2 (centres unmarked) [APR, PRIMA-1^Met] | at least 2 fold | in the micromolar range | did not induce apoptosis | 62 | did not affect the cell cycle distribution | approximately 60% | 1.2 | 1.1 | 1.2 |  |  |  |  |
| Nc1ncn([C@@H]2O[C@H](CO)[C@@H](O)[C@H]2O)c(=O)n1 [AZA, 5-azacitidine] |  |  |  |  |  | 30% |  |  |  | 540 | 4500 | 19 |  |
| B1 |  |  |  |  |  |  |  |  |  |  |  |  | did not affect SKM1 cell proliferation |

— PMC7271596 (Haematologica, 2019)
